Experimental data reported in ChEMBL document CHEMBL1138509, “Synthesis and biological activities of topoisomerase I inhibitors, 6-arylmethylamino analogues of edotecarin” (J Med Chem, 2009).

Legend:
[1] = Safety margin, ratio of LD10 for nude mouse to GID75 for human MKN45 cells; type: toxicity, cell-based; details: mkn-45
Method in brief: (§1)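 Nude mice carried MKN-45 or MX-1 tumours implanted subcutaneously in a side flank. Compounds were given iv, either five times/week or twice/week for two consecutive weeks. The twice/week arm started once tumours reached 0.2 cm³ or larger. GID75 is the approximate dose giving 75% tumour growth inhibition, and LD10 is the approximate 10% lethal dose at that schedule. Safety margin = LD10/GID75.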

[2] = test system: MKN-45; experiment: Cytotoxicity against human MKN45 cells after 72 hrs; type: functional, cell-based; details: MKN-45, 72 h
Method in brief: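 MKN-45 human stomach cancer cells were incubated with compound for 72 h. Cytotoxicity was measured by the colorimetric tetrazolium-formazan method and by sulforhodamine B dye staining.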

[3] = test system: MX1; experiment: Antitumor activity in human MX1 cells xenografted iv dosed nude mouse assessed as tumor growth inhibition administered 5 times per week for 2 weeks at tumor growth of >= 0.2 cm2; type: functional
Method in brief: (§2)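 Human MKN-45 (stomach) or MX-1 (breast) cells implanted subcutaneously into a side flank of nude mice. Compound given iv five times/week. GID₇₅ is the approximate dose giving 75% growth inhibition. LD₁₀ is the approximate 10% lethal dose at that schedule. Safety margin is LD₁₀/GID₇₅.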

[4] = Safety margin, ratio of LD10 for nude mouse to GID75 for human MX1 cells; type: toxicity, cell-based; method in brief: as §1
[5] = target: T1, DNA topoisomerase 1 (Homo sapiens, UniProt P11387); experiment: Inhibition of human DNA topoisomerase 1-mediated DNA cleavage assessed as relaxation of supercoiled pBR322 plasmid DNA after 15 mins by densitometer
T1 sequence (P11387 whole entry): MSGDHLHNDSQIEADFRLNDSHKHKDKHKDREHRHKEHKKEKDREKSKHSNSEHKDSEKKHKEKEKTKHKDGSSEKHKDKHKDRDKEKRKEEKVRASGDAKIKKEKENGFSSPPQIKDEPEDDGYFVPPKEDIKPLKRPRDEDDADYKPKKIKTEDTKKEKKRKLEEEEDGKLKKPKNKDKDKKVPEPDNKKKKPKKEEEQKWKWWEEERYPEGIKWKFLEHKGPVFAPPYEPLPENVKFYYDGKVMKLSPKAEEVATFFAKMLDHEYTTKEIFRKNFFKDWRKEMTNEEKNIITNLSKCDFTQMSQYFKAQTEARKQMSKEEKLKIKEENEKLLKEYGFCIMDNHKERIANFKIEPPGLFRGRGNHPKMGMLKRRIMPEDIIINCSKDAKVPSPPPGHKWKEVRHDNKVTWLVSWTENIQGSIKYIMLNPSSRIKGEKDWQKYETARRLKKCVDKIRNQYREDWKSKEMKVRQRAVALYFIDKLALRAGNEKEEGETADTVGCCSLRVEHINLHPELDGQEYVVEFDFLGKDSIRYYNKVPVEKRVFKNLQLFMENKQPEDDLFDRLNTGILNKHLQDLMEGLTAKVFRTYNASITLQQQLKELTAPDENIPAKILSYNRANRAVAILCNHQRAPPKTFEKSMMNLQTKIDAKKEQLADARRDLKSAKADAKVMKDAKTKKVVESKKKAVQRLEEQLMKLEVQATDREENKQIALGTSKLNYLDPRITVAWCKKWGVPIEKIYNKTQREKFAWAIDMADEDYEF

[6] = test system: Mus musculus; experiment: Toxicity in human MKN45 cells xenografted iv dosed nude mouse; type: organism-based, MKN-45; details: in vivo
Method in brief: (§3)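 Toxicity was taken as LD10, the approximate dose lethal to 10% of nude mice at the treatment schedule. Mice bore subcutaneous side-flank MKN-45 or MX-1 xenografts and received iv dosing, either five times/week or twice/week for two consecutive weeks.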

[7] = test system: Mus musculus; experiment: Toxicity in human MX1 cells xenografted iv dosed nude mouse; type: organism-based; details: in vivo; method in brief: as §3
[8] = test system: DLD-1; experiment: Cytotoxicity against human DLD1 cells after 72 hrs; type: functional, cell-based; details: DLD-1, 72 h
[9] = Inhibition of PKC
Method in brief: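 Protein kinase C inhibition assay, with Histone II-As as substrate.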

[10] = test system: MKN-45; experiment: Antitumor activity in human MKN45 cells xenografted iv dosed nude mouse assessed as tumor growth inhibition administered 5 times per week for 2 weeks at tumor growth of >= 0.2 cm2; type: functional; method in brief: as §2
[11] = test system: P388/S; experiment: Cytotoxicity against mouse P388/S cells after 72 hrs by colorimetric tetrazolium-formazan method; type: functional, cell-based
Method in brief: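 Murine leukaemia P388 cells were exposed to compound for 72 h. Viability was read by the colorimetric tetrazolium-formazan method.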

[12] = target: Epidermal growth factor receptor (Homo sapiens, UniProt P00533); experiment: Inhibition of EGFR
Sequence of Epidermal growth factor receptor (P00533 whole entry): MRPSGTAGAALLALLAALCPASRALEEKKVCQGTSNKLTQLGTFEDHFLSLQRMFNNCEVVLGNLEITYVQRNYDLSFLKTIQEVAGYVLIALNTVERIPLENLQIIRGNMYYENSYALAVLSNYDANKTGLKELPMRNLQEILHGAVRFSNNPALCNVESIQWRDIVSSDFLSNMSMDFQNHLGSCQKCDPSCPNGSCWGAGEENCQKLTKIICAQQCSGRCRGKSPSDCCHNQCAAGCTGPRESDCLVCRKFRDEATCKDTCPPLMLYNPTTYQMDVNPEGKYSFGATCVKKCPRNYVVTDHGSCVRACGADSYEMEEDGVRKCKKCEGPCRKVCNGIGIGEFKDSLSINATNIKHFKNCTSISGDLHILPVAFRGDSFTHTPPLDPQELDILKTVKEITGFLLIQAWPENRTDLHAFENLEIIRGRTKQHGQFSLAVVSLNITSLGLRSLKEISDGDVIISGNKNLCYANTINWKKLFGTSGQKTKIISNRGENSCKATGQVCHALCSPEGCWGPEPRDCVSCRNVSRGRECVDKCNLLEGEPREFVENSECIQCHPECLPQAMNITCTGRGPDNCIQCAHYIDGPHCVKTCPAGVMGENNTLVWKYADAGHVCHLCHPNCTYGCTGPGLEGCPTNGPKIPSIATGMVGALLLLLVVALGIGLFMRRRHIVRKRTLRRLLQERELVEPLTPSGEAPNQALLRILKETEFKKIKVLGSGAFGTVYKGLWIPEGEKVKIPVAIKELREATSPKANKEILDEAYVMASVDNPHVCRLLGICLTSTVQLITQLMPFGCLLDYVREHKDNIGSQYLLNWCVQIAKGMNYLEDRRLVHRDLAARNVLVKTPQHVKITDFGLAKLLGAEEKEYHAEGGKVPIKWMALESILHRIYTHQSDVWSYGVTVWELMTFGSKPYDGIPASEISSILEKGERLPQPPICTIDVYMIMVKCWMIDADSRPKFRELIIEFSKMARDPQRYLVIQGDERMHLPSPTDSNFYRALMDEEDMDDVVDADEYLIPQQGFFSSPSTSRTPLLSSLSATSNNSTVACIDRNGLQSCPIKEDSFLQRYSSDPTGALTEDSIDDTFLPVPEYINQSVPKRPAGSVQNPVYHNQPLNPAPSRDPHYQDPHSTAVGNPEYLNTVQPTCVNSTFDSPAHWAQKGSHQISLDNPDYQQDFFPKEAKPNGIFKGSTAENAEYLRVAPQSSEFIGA
Method in brief: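 Kinase-inhibition assay against EGF receptor kinase, with Poly(Glu4Tyr1) as substrate.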

O=C1c2c(c3c4ccc(O)cc4n([C@@H]4O[C@H](CO)[C@@H](O)[C@H](O)[C@H]4O)c3c3[nH]c4cc(O)ccc4c23)C(=O)N1NC(CO)CO [EDOTECARIN]
selectivity ratio [1]: > 36 | IC50 [2]: 4.8 nM | GID75 [3]: 160 mg/m2 | selectivity ratio [4]: > 13 | EC50 [5]: 51 nM | LD10 [6]: > 1600 mg/m2 | LD10 [7]: > 2000 mg/m2 | IC50 [8]: 70 nM | IC50 [9]: 18000 nM | GID75 [10]: 45 mg/m2 | IC50 [11]: 1.5 nM | IC50 [12]: > 200000 nM
